In brackets after ≈: the same amount, converted by molar mass.

Assay [1] has as its system SH-SY5Y. Briefly: Cell viability of human SH-SY5Y cells at 0.1 uM after 24 hrs by MTS assay. The format is functional. The method in brief:
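SH-SY5Y cells were grown in 1:1 EMEM/F12K with 10% heat-inactivated FBS at 37 °C and 5% CO₂. One day after plating, cells were pretreated with compound for 2 h, then exposed to hydrogen peroxide for 24 h. MTS reagent was added for 3 h at 37 °C and OD read at 490 nm. Viability is % of control, from at least two independent experiments in triplicate.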
(Formazan colour is commonly taken as a measure of viable cells.)

The test system of the next assay is Bacillus subtilis. In words: Antimicrobial activity against Bacillus subtilis ATCC 6633 after 16 to 18 hrs by agar dilution method. It counts as functional. The method in brief: (§1)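 Agar dilution MIC per CLSI on Mueller Hinton agar. Stocks were diluted in DMSO or 0.1 M NaOH as a twofold series, with final concentrations 0.06–128. Plates were spotted at 10⁴ cfu/spot and incubated in ambient air at 36 °C for 16–18 h. MIC was the lowest concentration that prevented visible growth.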
(In agar dilution the substance is mixed into plates at graded concentrations.)

The test system of the next assay is Staphylococcus aureus. In words: Antibacterial activity against Staphylococcus aureus ATCC 25923 after 16 to 18 hrs by agar dilution method. It counts as functional. The method in brief:
(§2)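 Agar dilution MIC following CLSI guidance. E. faecalis was grown on Brain–Heart Infusion agar and the other strains on Mueller Hinton agar. Compounds were diluted in DMSO or 0.1 M NaOH in twofold steps to give final concentrations of 0.06–128 µg/mL. Inocula of 10^4 cfu/spot were incubated 16–18 h at 36 °C in ambient air. MIC was taken as the lowest concentration preventing visible growth.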

Another assay has as its system Enterococcus faecalis. In words: Antibacterial activity against Enterococcus faecalis ATCC 29212 after 16 to 18 hrs by agar dilution method. It counts as functional. Summed up: as §2
The test system of another assay is Serratia marcescens. Briefly: Antibacterial activity against Serratia marcescens ATCC 27117 after 16 to 18 hrs by agar dilution method. The format is functional. The method in brief:
as §1

For assay [2], the system named is Staphylococcus epidermidis. In words: Antibacterial activity against Staphylococcus epidermidis ATCC 12228 after 16 to 18 hrs by agar dilution method. It counts as functional. Summed up: as §2
Assay [3] deals with SH-SY5Y. Briefly: Enhancement of cell viability of human SH-SY5Y cells at 0.1 uM after 24 hrs by MTS assay relative to control. The format is functional. The method in brief:
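SH-SY5Y neuroblastoma cells were grown in 1:1 EMEM/F12K with 10% heat-inactivated FBS at 37 °C, 5% CO2. After 1 day, cells were pretreated with compound at 0.1 µM for 2 h, then exposed to 200 µM H2O2 for 24 h. Viability was read by MTS (3 h, 37 °C, OD 490 nm) as a percentage of control. At least two independent experiments, each in triplicate.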

For the next assay, the system named is Enterobacter cloacae. In words: Antibacterial activity against Enterobacter cloacae ATCC 13047 after 16 to 18 hrs by agar dilution method. The format is functional.
Another assay concerns Escherichia coli. Briefly: Antibacterial activity against Escherichia coli ATCC 25922 after 16 to 18 hrs by agar dilution method. It counts as functional. Summed up:
as §2

The subject of assay [4] is Rattus norvegicus. Briefly: Cardioprotective effect in Sprague-Dawley rat myocardial infarction model assessed as reduction of infract area in heart at 0.1 mg/kg, ip. The conditions noted are these: route intraperitoneal. The format is functional. Also noted: scale not given: the % may be the effect or the level left. The method in brief:
(§3)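 Male Sprague–Dawley rats (260–290 g) were anesthetized with ketamine ([…]) and xylazine (5 mg/kg). A single ip dose was given 1 h before regional myocardial ischemia (30 min), followed by 3 h reperfusion. After 1% Evans blue, the left ventricle was cut into two slices and stained with TTC. Infarct size was expressed as % of area at risk versus vehicle, using Student's t-test (P < 0.05).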

Assay [5] deals with Rattus norvegicus. Briefly: Antiischemic effect in Sprague-Dawley rat focal ischemic sroke model assessed as reduction of infract size in brain at 0.01 mg/kg, ip after 24 hrs under pre-ischemic conditions. The format is functional. Also noted: scale not given: the % may be the effect or the level left. Conditions: route intraperitoneal. Summed up: (§4)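 Rat MCAO with 2 h ischemia and 22 h reperfusion, pre-ischemic regimen. Compound was given ip three times: 3 h and 1 h before, and 1 h after, MCA occlusion. Brains were removed 24 h after ischemia, cut into seven slices, and stained with TTC. Infarct volume was measured by computer-assisted planimetry and expressed as % reduction versus vehicle-treated rats.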

Assay [6] deals with Rattus norvegicus. In words: Cardioprotective effect in Sprague-Dawley rat myocardial infarction model assessed as reduction of infract area in heart at 0.001 mg/kg, ip. The format is functional. More on the design: scale not given: the % may be the effect or the level left. The conditions noted are these: route intraperitoneal. Summed up:
as §3

Assay [7] has as its system Rattus norvegicus. Briefly: Antiischemic effect in Sprague-Dawley rat focal ischemic sroke model assessed as reduction of infract size in brain at 0.001 mg/kg, ip after 24 hrs under pre-ischemic conditions. The format is functional. Also noted: scale not given: the % may be the effect or the level left. Conditions: route intraperitoneal. The method in brief: as §4
The test system of assay [8] is Rattus norvegicus. In words: Antiischemic effect in Sprague-Dawley rat focal ischemic sroke model assessed as reduction of infract size in brain at 0.01 mg/kg, ip after 24 hrs under post-ischemic conditions. More on the design: scale not given: the % may be the effect or the level left. The conditions noted are these: route intraperitoneal.
For assay [9], the system named is Rattus norvegicus. In words: Antiischemic effect in Sprague-Dawley […] sroke model assessed as reduction of infract size in brain at 0.1 mg/kg, ip after 24 hrs under pre-ischemic conditions. The format is functional. More on the design: scale not given: the % may be the effect or the level left. The conditions noted are these: route intraperitoneal. The method in brief:
as §4

The test system of assay [10] is Rattus norvegicus. Briefly: Cardioprotective effect in Sprague-Dawley rat myocardial infarction model assessed as reduction of infract area in heart at 0.01 mg/kg, ip. The format is functional. Also noted: scale not given: the % may be the effect or the level left. Conditions: route intraperitoneal. Summed up: as §3
In assay [11] the test system is Rattus norvegicus. In words: Cardioprotective effect in Sprague-Dawley rat myocardial infarction model assessed as reduction of infract size in heart at 0.001 mg/kg, ip. It counts as functional. More on the design: scale not given: the % may be the effect or the level left. The conditions noted are these: route intraperitoneal. Summed up: as §3
Assay [12] has as its system Rattus norvegicus. Briefly: Cardioprotective effect in Sprague-Dawley rat myocardial infarction model assessed as reduction of infract size in heart at 0.01 mg/kg, ip. Also noted: scale not given: the % may be the effect or the level left. It counts as functional. Conditions: route intraperitoneal. The method in brief:
as §3

Take `O=C(O)c1cn(C2CC2)c2ccccc2c1=O`: in the assay with SH-SY5Y [1], the Activity was found to be 39%.

`O=C(O)c1cn(C2CC2)c2cc(N3CCCCC3)c(F)cc2c1=O` came in with an Activity in the assay with SH-SY5Y [1] of 44.1%.

By MIC is commonly meant the least concentration at which growth counts as inhibited. Turning to `O=C(O)c1cn(C2CC2)c2cc(N3CCNCC3)c(F)cc2c1=O` [CIPROFLOXACIN], the MIC is 1 µg/mL (≈ 3.02 µM) with Bacillus subtilis; 2 µg/mL (≈ 6.04 µM) in the assay with Staphylococcus aureus; 2 µg/mL (≈ 6.04 µM) in the assay with Enterococcus faecalis; 0.125 µg/mL (≈ 0.377 µM) in the assay on Serratia marcescens; 1 µg/mL (≈ 3.02 µM) in assay [2]. The Activity in the assay with SH-SY5Y [1] was 46.5%.

In the case of `O=c1ccn(C2CC2)c2cc(N3CCNCC3)c(F)cc12`, the MIC against Bacillus subtilis was 8 µg/mL (≈ 27.8 µM); in the assay on Staphylococcus aureus it was 16 µg/mL (≈ 55.7 µM); against Enterococcus faecalis it was 8 µg/mL (≈ 27.8 µM); in the assay with Enterobacter cloacae it was 0.5 µg/mL (≈ 1.74 µM); in the assay with Serratia marcescens, 1 µg/mL (≈ 3.48 µM); in the assay with Escherichia coli, less than 0.12 µg/mL. The MIC in [2] was found to be 8 µg/mL (≈ 27.8 µM). In addition, the Activity came out at 33% in the assay with SH-SY5Y [3] and 57.4% with SH-SY5Y [1].

As for `Cc1c(C(=O)O)c(=O)c2cc(F)c(N3CCNCC3)cc2n1C1CC1`, the Activity with SH-SY5Y [1] was found to be 49.9%.

In the case of `O=C(O)c1cn(C2CC2)c2ccc(F)cc2c1=O`, in the assay with SH-SY5Y [1], the Activity was found to be 45.1%.

The compound `O=C(O)c1cn(C2CC2)c2cc(N3CCNCC3)c(F)cc2c1=S` returned an Activity in the assay on SH-SY5Y [1] of 27.1%.

As for `O=C(O)c1cn(C2CC2)c2cc(N3CCNCC3)ccc2c1=O`, the MIC is 8 µg/mL (≈ 25.5 µM) against Bacillus subtilis; 32 µg/mL (≈ 102 µM) against Staphylococcus aureus; 64 µg/mL (≈ 204 µM) in the assay with Enterococcus faecalis; 1 µg/mL (≈ 3.19 µM) against Enterobacter cloacae; 4 µg/mL (≈ 12.8 µM) in the assay on Serratia marcescens; 0.5 µg/mL (≈ 1.6 µM) in the assay with Escherichia coli. Further, the MIC in assay [2] was determined as 16 µg/mL (≈ 51.1 µM). Further, the Activity in the assay on Rattus norvegicus [4] amounted to 78.3%; in the assay on Rattus norvegicus [5], 32.1%; in the assay on Rattus norvegicus [6], 62.1%; with SH-SY5Y [3], 42%; in the assay with Rattus norvegicus [7], 9.6%; in the assay on Rattus norvegicus [8], 8.9%. In addition, the Activity was found to be 5.3% in the assay with Rattus norvegicus [9]; 53.1% with Rattus norvegicus [10]; 61.7% with SH-SY5Y [1]; 14.2% in the assay with Rattus norvegicus [11]; 26.6% in the assay with Rattus norvegicus [12].

`O=C(O)c1cn(C2CC2)c2cc(C3CCNCC3)c(F)cc2c1=O` returned an Activity in the assay with SH-SY5Y [1] of 42.4%.

The record behind these values is ChEMBL document CHEMBL1143767, “Identification, biological activity, and mechanism of the anti-ischemic quinolone analog” (2007).
